Screens (PubChem BioAssay)
In the library only some 1.8% were active in any assay of this set; here they are far more common.
Jurkat NFkB inh – inhibitors of induced NF-kB luciferase reporter, primary screen, TCR NF-kB activation inhibitor project, cell-based, luminescence, uHTS; Jurkat, PMA/ionomycin-induced NF-kB luciferase reporter; inhibition, % at 4 µM; 0.53% of 330,000 active; in the data active means inhibition above about 50%
Gli-Sufu block – Gli-Sufu pathway antagonists, primary screen, luciferase luminescence, Sufu-KO-LIGHT cells, uHTS | Sufu-KO-LIGHT fibroblasts, Gli luciferase reporter luminescence | inhibition, % at 5 µM | 0.74% of 340,000 active;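 active means inhibition above about 55%, limit read from the data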;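 further: 0% = DMSO-treated cells and 100% = wells with medium but no cells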
697 NFkB inh – inhibitors of PMA/ionomycin-induced NF-kB reporter, 697 cells, primary screen, B-cell NF-kB inhibitor project, cell-based, luminescence, uHTS. 697 B-cell NF-kB luciferase reporter, 16 h. inhibition, % at 4 µM. 0.33% of 330,000 active; in the data active means inhibition above about 35%
NR2E3 ag-1 – inhibitors of NR2E3-RetCOR corepressor binding, primary screen, NR2E3 agonist project, biochemical, TR-FRET, GST-NR2E3, biotin-RetCOR. AID 2300, 2010. inhibition of corepressor binding, % at 4.78 µM. 0.12% of 320,000 active. 1536-well;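 active means percent inhibition above the cutoff of mean plus 3 SD of all tested compounds, set per screening campaign, cut at about 20% in these data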;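 further: 0% = DMSO wells and 100% = biotin wells as full block of FRET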
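Test system – NR2E3–RetCOR corepressor complex · Quantity – NR2E3 fusion 1.35 nM · Buffer or medium – Tris pH 7.5 · Incubation – Compound–protein incubation for 5 h at 4 °C · Technique – TR-FRET, Eu(K)-anti-GST donor, streptavidin-D2 acceptor, ex 340, em 617/671 nm · Evaluation – percent inhibition of 671/617 nm emission ratio versus biotin and DMSO controls · Plate – 1536-well format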
NR2E3 ag-2 – NR2E3 agonists in two-hybrid cells, primary screen, cell-based, luminescence, CHO-S, Gal4-NCOR/VP16-NR2E3; 0.35% of 360,000 active; Photoreceptor-specific nuclear receptor (Homo sapiens), Q9Y5X4; luciferase; inhibition of corepressor binding, % at 3.98 µM;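 active means inhibition above the mean of all tested compounds plus 3 SD, cut at about 70% in these data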;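 further: 0% = DMSO with NR2E3 transfected cells and 100% = cells lacking NR2E3 construct; higher means lower luciferase signal from less NR2E3 corepressor binding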
GalR3 antagonist – GalR3 antagonists in HEK293 cells, primary screen, cell-based, fluorescence readout. inhibition, % at 3 µM. HEK293 GalR3-CNG cAMP membrane potential fluorescence; galR3 body fused to GalR1 C-terminus. Galanin receptor type 3 (Homo sapiens), O60755. 0.44% of 360,000 active;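 active means inhibition above the screen-wide average plus 3 SD, cut at about 13% in these data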;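 further: forskolin and galanin both at EC90 stimulate the cells; cAMP rise reported by CNG channel membrane potential dye signal; 0% = forskolin plus galanin with DMSO and 100% = forskolin alone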
Target sequence (O60755 1-299 limits assumed): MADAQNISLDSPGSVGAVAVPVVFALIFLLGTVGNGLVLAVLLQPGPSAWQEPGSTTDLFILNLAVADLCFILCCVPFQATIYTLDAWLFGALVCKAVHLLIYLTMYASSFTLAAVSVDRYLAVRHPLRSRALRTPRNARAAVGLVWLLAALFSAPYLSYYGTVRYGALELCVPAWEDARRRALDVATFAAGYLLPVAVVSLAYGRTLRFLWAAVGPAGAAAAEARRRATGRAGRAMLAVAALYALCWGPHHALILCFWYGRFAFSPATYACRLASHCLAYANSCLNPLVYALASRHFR
697 NFkB conf – PMA/ionomycin-induced NF-kB reporter inhibitors, 697 retest, confirmation, B-cell NF-kB inhibitor project, cell-based, luminescence, single concentration. shares compounds with 697 NFkB inh. 697 B-cell NF-kB luciferase, 16 h. inhibition, % at 4 µM. 35% of 2,000 active; in the data active means inhibition mostly above about 28%, no sharp cut-off; inactive means mostly below about 22%
* marks the source's active call; other numbers are inactive results.

For COc1ccc(/C=N\NC(=O)CNC(=O)C(c2ccccc2)c2ccccc2)cc1[N+](=O)[O-] the results were Jurkat NFkB inh -2.4, Gli-Sufu block -4.7, 697 NFkB inh 13.5, NR2E3 ag-1 1.0, NR2E3 ag-2 25.8 and GalR3 antagonist -1.6.
`COC(=O)C1=C(C)N(Cc2ccc(F)cc2)C(=S)NC1c1ccc(Cl)cc1` (configuration not stated) gave GalR3 antagonist -9.6.
COc1ccc(C(=O)Nc2ccc3ncccc3c2)cc1 was read as Jurkat NFkB inh -103.0, Gli-Sufu block -56.3, 697 NFkB inh -290.4, NR2E3 ag-1 1.9, NR2E3 ag-2 -173.2, GalR3 antagonist -9.5 and 697 NFkB conf -333.0.
For C[C@@H]1ON(C)[C@H]2C[C@H]3c4cc(Nc5ccccc5)ccc4CCN3C[C@@H]12 the results were GalR3 antagonist -4.2.
For COc1ccc(OCC(=O)Nc2ccc3c(c2)nc(CCN2CCCC2)n3C)cc1 the results were Jurkat NFkB inh -9.3, Gli-Sufu block 4.8, 697 NFkB inh -6.8, NR2E3 ag-1 -0.8, NR2E3 ag-2 -13.4 and GalR3 antagonist -7.5.
Cc1ccccc1NS(=O)(=O)c1cc2c3c(c1)CC(=O)N3CCC2 was read as Jurkat NFkB inh 4.6, Gli-Sufu block 4.5, 697 NFkB inh 6.7, NR2E3 ag-1 -2.2, NR2E3 ag-2 -25.9 and GalR3 antagonist -6.5.
`CCCCCCCCNC(=O)c1ccc(C)cc1` gave Jurkat NFkB inh -25.2, 697 NFkB inh 79.7*, NR2E3 ag-1 2.3, GalR3 antagonist -5.1 and 697 NFkB conf -8.5.
`COc1ccc(CN2c3ccccc3C(=O)CS2(=O)=O)cc1OC` gave GalR3 antagonist -2.7.
COc1ccc(NS(=O)(=O)c2cc(NC(=O)c3cc(F)c(F)c(F)c3F)ccc2N2CCCC2)cc1 was read as Jurkat NFkB inh 7.2, Gli-Sufu block -25.8, 697 NFkB inh 32.9, NR2E3 ag-1 4.7, NR2E3 ag-2 11.4 and GalR3 antagonist -4.7.
CCOC(=O)c1c(-c2ccc(C)cc2)csc1NC(=S)NC(=O)c1ccccc1 was read as Jurkat NFkB inh 3.0, Gli-Sufu block 4.3, 697 NFkB inh -486.0, NR2E3 ag-1 2.6, NR2E3 ag-2 -20.1, GalR3 antagonist -4.8 and 697 NFkB conf 0.1.
Screening NC(=O)[C@@H]1CCCN1C(=O)[C@@H](Cc1ccccc1)NC(=O)[C@H]1O[C@@H](n2ccc(N)nc2=O)[C@H](O)[C@@H]1O returned GalR3 antagonist 3.5.
Screening N=C1C(c2nc3ccccc3s2)=C(O)CN1C1CCC(O)CC1 (configuration not stated) returned Jurkat NFkB inh -13.2, Gli-Sufu block -2.7, 697 NFkB inh 1.5, NR2E3 ag-1 3.4 and GalR3 antagonist 2.5.
Screening O=c1[nH]c(Sc2ccc([N+](=O)[O-])cc2[N+](=O)[O-])nc2ccccc12 returned Jurkat NFkB inh -7.7, Gli-Sufu block 12.0, 697 NFkB inh -10.9, NR2E3 ag-1 3.7, NR2E3 ag-2 -28.2 and GalR3 antagonist -3.6.
CC1CCc2c(sc3nc(C(C)(C)C)nc(N4CCN(C(=O)CCl)CC4)c23)C1 (configuration not stated) was read as Jurkat NFkB inh 23.0, Gli-Sufu block 9.9, 697 NFkB inh 40.3*, NR2E3 ag-1 -4.6, NR2E3 ag-2 -1.1, GalR3 antagonist -3.7 and 697 NFkB conf 27.2*.
CCN(CC)c1ccc(N=Cc2ccc(N(CC)CC)cc2O)cc1 was read as Jurkat NFkB inh -5.8, Gli-Sufu block -14.8, 697 NFkB inh -5.9, NR2E3 ag-1 -0.2, NR2E3 ag-2 -11.8 and GalR3 antagonist -5.7.
For COc1cc2sc3ccc(-c4ccc(CN5CCOCC5)cc4)cc3c(=O)c2cc1OC the results were Jurkat NFkB inh -8.5, Gli-Sufu block -11.2, 697 NFkB inh -99.3, NR2E3 ag-2 -44.5 and GalR3 antagonist -3.3.
For COCCNC(=O)/C(C#N)=C/c1ccc(O)c([N+](=O)[O-])c1 the results were Jurkat NFkB inh 0.4, Gli-Sufu block -7.7, 697 NFkB inh 14.4, NR2E3 ag-1 -4.7, NR2E3 ag-2 -2.0 and GalR3 antagonist -6.8.
For O=C(C[C@H]1C/C=C\C[C@H](NC(=O)OCC2c3ccccc3-c3ccccc32)C(=O)O[C@@H](c2ccccc2)CNC1=O)NCCO the results were Jurkat NFkB inh -12.4, Gli-Sufu block 26.9, 697 NFkB inh -8.0, NR2E3 ag-2 -0.4 and GalR3 antagonist -6.8.
For NC(=O)c1nsc(C(=O)N(c2ccccc2F)C(C(=O)NCc2ccccc2)c2ccc(O)cc2)c1N (configuration not stated) the results were Jurkat NFkB inh 44.0, Gli-Sufu block 12.7, 697 NFkB inh 35.4*, NR2E3 ag-1 -1.7, NR2E3 ag-2 31.6, GalR3 antagonist -4.5 and 697 NFkB conf 22.1.
CCC(Sc1nc(N)cc(=O)[nH]1)C(=O)Nc1cc(C)on1 (configuration not stated) was read as Jurkat NFkB inh -3.5, Gli-Sufu block 1.3, 697 NFkB inh -3.4, NR2E3 ag-1 -1.1, NR2E3 ag-2 -10.6 and GalR3 antagonist -2.9.
`O=C(CN1CCCC1=O)NC1CCCc2c1cnn2-c1cc(F)cc(F)c1` (configuration not stated) gave Jurkat NFkB inh 13.4, Gli-Sufu block 15.4, 697 NFkB inh -7.4, NR2E3 ag-1 0.2, NR2E3 ag-2 -23.0 and GalR3 antagonist -2.0.
`Cc1cc(N2CCC(C)CC2)n2ncc(-c3ccccc3)c2n1` gave Jurkat NFkB inh -137.5, Gli-Sufu block 24.9, 697 NFkB inh -402.1, NR2E3 ag-1 1.1, NR2E3 ag-2 12.2, GalR3 antagonist 1.6 and 697 NFkB conf -305.9.
Screening CCN=C1NC(c2ccccc2)C(C(=O)OC)=C(C)N1Cc1ccc(C(F)(F)F)cc1 (configuration not stated) returned GalR3 antagonist -6.5.
Screening O=C(Nc1cccnc1)c1sc2cccc(F)c2c1Cl returned Jurkat NFkB inh -102.2, Gli-Sufu block -42.1, 697 NFkB inh -24.4, NR2E3 ag-1 1.2, NR2E3 ag-2 -113.4 and GalR3 antagonist -5.8.
